Test results reported in ChEMBL document CHEMBL4689842, “EUbOPEN Chemogenomics Library wave 1” (2021).
“And” between values parts separate entries of the source, which are not always exact repeats. Identical values can stand only once.

System: HEK-293T
Assay: Multiplex assay against HEK293T;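 on Population Tubulin-Different-Phenotype (%): share of the cells with healthy nuclei that show this phenotype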
Format: toxicity, cell-based
Settings: human
How it was run: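 Four dyes were applied at seeding to live cells: Hoechst33342, BioTracker Green Microtubule Cytoskeleton Dye, MitoTracker Red and Annexin V Alexa Fluor 680. Imaging after compound addition used a CQ1 microscope at 37°C and 5% CO2. CellPathfinder machine-learning gating then sorted cells into Hoechst high-intensity objects or normal cells, normal cells into healthy, pyknosed or fragmented nuclei, and pyknosed cells into mitotic or apoptotic, with tubulin, mitochondrial-mass and membrane-permeability phenotypes given as per cents of healthy-nucleus cells.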

[1] = 12 h, 1 µM, compound concentration 1 uM, replicate 1
[2] = 12 h, 1 µM, compound concentration 1 uM, replicate 2
[3] = 12 h, 10 µM, compound concentration 10 uM, replicate 1
[4] = 12 h, 10 µM, compound concentration 10 uM, replicate 2
[5] = 24 h, 1 µM, compound concentration 1 uM, replicate 1
[6] = 24 h, 1 µM, compound concentration 1 uM, replicate 2
[7] = 24 h, 10 µM, compound concentration 10 uM, replicate 1
[8] = 24 h, 10 µM, compound concentration 10 uM, replicate 2

SMILES: CCOc1ccn(-c2ccc(F)cc2)c(=O)c1C(=O)Nc1ccc(Oc2ccnc(N)c2Cl)c(F)c1 [BMS-777607]
- Population Apoptotic (%) [1]: 25%
- Population Fragmented Nuclei (%) [1]: 14%
- Population Healthy Nuclei (%) [1]: 67%
- Population Hoechst High Intensity Objects (%) [1]: 10%
- Population Membrane Permeable-Phenotype (%) [1]: 6%
- Population Mitochondria Different-Phenotype (%) [1]: 10%
- Population Mitotic Cells (%) [1]: 75%
- Population Normal (%) [1]: 89%
- Population Pyknosed Nuclei (%) [1]: 17%
- Population Tubulin-Different-Phenotype (%) [1]: 22%
- Total Cell Count [1]: 624
- Population Apoptotic (%) [2]: 5%
- Population Fragmented Nuclei (%) [2]: 5%
- Population Healthy Nuclei (%) [2]: 89%
- Population Hoechst High Intensity Objects (%) [2]: 2%
- Population Mitochondria Different-Phenotype (%) [2]: 16%
- Population Mitotic Cells (%) [2]: 95%
- Population Normal (%) [2]: 97%
- Population Pyknosed Nuclei (%) [2]: 5%
- Population Tubulin-Different-Phenotype (%) [2]: 48%
- Total Cell Count [2]: 1393
- Population Apoptotic (%) [3]: 23%
- Population Fragmented Nuclei (%) [3]: 25%
- Population Healthy Nuclei (%) [3]: 50%
- Population Hoechst High Intensity Objects (%) [3]: 15%
- Population Membrane Permeable-Phenotype (%) [3]: 4%
- Population Mitochondria Different-Phenotype (%) [3]: 3%
- Population Mitotic Cells (%) [3]: 76%
- Population Normal (%) [3]: 84%
- Population Pyknosed Nuclei (%) [3]: 25%
- Population Tubulin-Different-Phenotype (%) [3]: 3%
- Total Cell Count [3]: 432
- Population Apoptotic (%) [4]: 15%
- Population Fragmented Nuclei (%) [4]: 9%
- Population Healthy Nuclei (%) [4]: 86%
- Population Hoechst High Intensity Objects (%) [4]: 2%
- Population Membrane Permeable-Phenotype (%) [4]: 2%
- Population Mitochondria Different-Phenotype (%) [4]: 7%
- Population Mitotic Cells (%) [4]: 84%
- Population Normal (%) [4]: 97%
- Population Pyknosed Nuclei (%) [4]: 4%
- Population Tubulin-Different-Phenotype (%) [4]: 5%
- Total Cell Count [4]: 1444
- Population Apoptotic (%) [5]: 17%
- Population Fragmented Nuclei (%) [5]: 11%
- Population Healthy Nuclei (%) [5]: 76%
- Population Hoechst High Intensity Objects (%) [5]: 10%
- Population Membrane Permeable-Phenotype (%) [5]: 10%
- Population Mitochondria Different-Phenotype (%) [5]: 12%
- Population Mitotic Cells (%) [5]: 82%
- Population Normal (%) [5]: 89%
- Population Pyknosed Nuclei (%) [5]: 12%
- Population Tubulin-Different-Phenotype (%) [5]: 40%
- Total Cell Count [5]: 625
- Population Apoptotic (%) [6]: 9%
- Population Fragmented Nuclei (%) [6]: 10%
- Population Healthy Nuclei (%) [6]: 84%
- Population Hoechst High Intensity Objects (%) [6]: 6%
- Population Membrane Permeable-Phenotype (%) [6]: 12%
- Population Mitochondria Different-Phenotype (%) [6]: 4%
- Population Mitotic Cells (%) [6]: 90%
- Population Normal (%) [6]: 93%
- Population Pyknosed Nuclei (%) [6]: 4%
- Population Tubulin-Different-Phenotype (%) [6]: 70%
- Total Cell Count [6]: 1553
- Population Apoptotic (%) [7]: 25%
- Population Fragmented Nuclei (%) [7]: 18%
- Population Healthy Nuclei (%) [7]: 69%
- Population Hoechst High Intensity Objects (%) [7]: 13%
- Population Membrane Permeable-Phenotype (%) [7]: 6%
- Population Mitochondria Different-Phenotype (%) [7]: 3%
- Population Mitotic Cells (%) [7]: 74%
- Population Normal (%) [7]: 86%
- Population Pyknosed Nuclei (%) [7]: 12%
- Population Tubulin-Different-Phenotype (%) [7]: 5%
- Total Cell Count [7]: 433
- Population Apoptotic (%) [8]: 8%
- Population Fragmented Nuclei (%) [8]: 27%
- Population Hoechst High Intensity Objects (%) [8]: 2%
- Population Membrane Permeable-Phenotype (%) [8]: 5%
- Population Mitochondria Different-Phenotype (%) [8]: 1%
- Population Mitotic Cells (%) [8]: 91%
- Population Normal (%) [8]: 97%
- Population Pyknosed Nuclei (%) [8]: 2%
- Total Cell Count [8]: 2353

SMILES: CC[C@@]1(O)C(=O)OCc2c1cc1n(c2=O)Cc2cc3ccccc3nc2-1 [CAMPTOTHECIN]
- Population Apoptotic (%) [1]: 13% and 29% and 33%
- Population Healthy Nuclei (%) [1]: 67% and 60% and 69%
- Population Membrane Permeable-Phenotype (%) [1]: 5% and 3%
- Population Mitochondria Different-Phenotype (%) [1]: 5% and 3%
- Population Mitotic Cells (%) [1]: 86% and 70% and 66%
- Population Normal (%) [1]: 94% and 66% and 79%
- Population Tubulin-Different-Phenotype (%) [1]: 5% and 0% and 2%
- Total Cell Count [1]: 915 and 710 and 886
- Population Healthy Nuclei (%) [2]: 94% and 77% and 79%
- Population Membrane Permeable-Phenotype (%) [2]: 2% and 1%
- Population Mitochondria Different-Phenotype (%) [2]: 19% and 9%
- Population Mitotic Cells (%) [2]: 87% and 81% and 50%
- Population Normal (%) [2]: 98% and 95% and 96%
- Population Pyknosed Nuclei (%) [2]: 2% and 1% and 0%
- Total Cell Count [2]: 1821 and 1627 and 1427
- Population Apoptotic (%) [3]: 16%
- Population Fragmented Nuclei (%) [3]: 15%
- Population Healthy Nuclei (%) [3]: 57%
- Population Hoechst High Intensity Objects (%) [3]: 13%
- Population Membrane Permeable-Phenotype (%) [3]: 3%
- Population Mitochondria Different-Phenotype (%) [3]: 2%
- Population Mitotic Cells (%) [3]: 83%
- Population Normal (%) [3]: 86%
- Population Pyknosed Nuclei (%) [3]: 26%
- Population Tubulin-Different-Phenotype (%) [3]: 2%
- Total Cell Count [3]: 665
- Population Apoptotic (%) [4]: 20%
- Population Fragmented Nuclei (%) [4]: 3%
- Population Healthy Nuclei (%) [4]: 93%
- Population Hoechst High Intensity Objects (%) [4]: 2%
- Population Membrane Permeable-Phenotype (%) [4]: 2%
- Population Mitochondria Different-Phenotype (%) [4]: 14%
- Population Mitotic Cells (%) [4]: 80%
- Population Normal (%) [4]: 97%
- Population Pyknosed Nuclei (%) [4]: 3%
- Population Tubulin-Different-Phenotype (%) [4]: 9%
- Total Cell Count [4]: 1781
- Population Apoptotic (%) [5]: 26% and 33% and 22%
- Population Healthy Nuclei (%) [5]: 68% and 76% and 85%
- Population Membrane Permeable-Phenotype (%) [5]: 7% and 5% and 4%
- Population Mitochondria Different-Phenotype (%) [5]: 3% and 4% and 5%
- Population Mitotic Cells (%) [5]: 73% and 66% and 77%
- Population Normal (%) [5]: 69% and 81% and 96%
- Population Pyknosed Nuclei (%) [5]: 5% and 2% and 10%
- Population Tubulin-Different-Phenotype (%) [5]: 5% and 6%
- Total Cell Count [5]: 653 and 837 and 854
- Population Fragmented Nuclei (%) [6]: 18% and 8%
- Population Healthy Nuclei (%) [6]: 81% and 78% and 90%
- Population Hoechst High Intensity Objects (%) [6]: 5%
- Population Membrane Permeable-Phenotype (%) [6]: 2% and 1%
- Population Mitochondria Different-Phenotype (%) [6]: 6% and 8% and 7%
- Population Mitotic Cells (%) [6]: 100% and 62%
- Population Normal (%) [6]: 94%
- Population Pyknosed Nuclei (%) [6]: 0%
- Population Tubulin-Different-Phenotype (%) [6]: 8% and 13%
- Total Cell Count [6]: 1448 and 1582 and 1694
- Population Apoptotic (%) [7]: 23%
- Population Fragmented Nuclei (%) [7]: 11%
- Population Healthy Nuclei (%) [7]: 73%
- Population Hoechst High Intensity Objects (%) [7]: 8%
- Population Membrane Permeable-Phenotype (%) [7]: 4%
- Population Mitochondria Different-Phenotype (%) [7]: 2%
- Population Mitotic Cells (%) [7]: 76%
- Population Normal (%) [7]: 92%
- Population Pyknosed Nuclei (%) [7]: 15%
- Population Tubulin-Different-Phenotype (%) [7]: 3%
- Total Cell Count [7]: 575
- Population Apoptotic (%) [8]: 44%
- Population Fragmented Nuclei (%) [8]: 8%
- Population Healthy Nuclei (%) [8]: 90%
- Population Hoechst High Intensity Objects (%) [8]: 4%
- Population Membrane Permeable-Phenotype (%) [8]: 0%
- Population Mitochondria Different-Phenotype (%) [8]: 4%
- Population Mitotic Cells (%) [8]: 55%
- Population Normal (%) [8]: 95%
- Population Pyknosed Nuclei (%) [8]: 0%
- Population Tubulin-Different-Phenotype (%) [8]: 5%
- Total Cell Count [8]: 1706
